# Source: ChEMBL document CHEMBL3763127, “Design, synthesis and biological evaluation of novel asperphenamate derivatives” (Eur J Med Chem, 2016)
# Active and inactive are the calls of the source. The rule behind the calls is not given here.
# Tests used:
# Bel-7402 [1] = assay: Induction of apoptosis in human Bel7402 cells assessed as accumulation at subG1 phase at 20 uM after 72 hrs by PI staining-based flow cytometric analysis (reference value: 2.87%); type: functional
# Bel-7402 [2] = assay: Induction of apoptosis in human Bel7402 cells assessed as accumulation at subG1 phase at 20 uM after 48 hrs by PI staining-based flow cytometric analysis (reference value: 2.87%); type: functional
# HeLa [3] = assay: Induction of apoptosis in human HeLa cells assessed as accumulation at subG1 phase at 20 uM after 72 hrs by PI staining-based flow cytometric analysis (reference value: 2.89%); type: functional
# MCF7 [4] = assay: Induction of autophagy in human MCF7 cells assessed as increase in LC3-2 level at 5 to 10 uM after 48 hrs by Western blot analysis; type: functional, cell-based
# Outline: (§1)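 Cells were treated with or without compound for 48 h: MCF-7 at 5 and 10 µM, HeLa and BEL-7402 at 20 and 40 µM. Total protein (10 µg) in SDS sample buffer (pH 6.8) was run on 8–15% SDS-PAGE and transferred to PVDF. LC3-I/LC3-II were probed with HRP secondary antibody and ECL detection. The assay was repeated at least three times.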
# MCF7 [5] = assay: Induction of autophagy in human MCF7 cells at 10 uM after 72 hrs by MDC staining-based flow cytometric analysis (reference value: 2.54%); type: functional
# MCF7 [6] = assay: Induction of autophagy in human MCF7 cells at 5 uM after 72 hrs by MDC staining-based flow cytometric analysis (reference value: 2.54%); type: functional
# MCF7 [7] = assay: Induction of autophagy in human MCF7 cells assessed as increase in autophagosome formation at 5 and 10 uM after 72 hrs by MDC staining-based fluorescence microscopic analysis; type: functional, cell-based
# MCF7 [8] = assay: Induction of autophagy in human MCF7 cells assessed as increase in autophagosome formation at 5 and 10 uM after 72 hrs by AO staining-based fluorescence microscopic analysis; type: functional, cell-based
# Outline: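 Cells in RPMI 1640/10% FBS were exposed to compound or 0.1% DMSO for 72 h: MCF-7 at 5 and 10 µM, HeLa and BEL-7402 at 20 and 40 µM. They were incubated with […] acridine orange for 15 min, washed with PBS, and acidic vesicles were imaged by inverted fluorescence microscopy.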
# MCF7 [9] = assay: Induction of cell cycle arrest in human MCF7 cells assessed as accumulation at S phase at 10 uM after 72 hrs by PI staining-based flow cytometric analysis (reference value: 27.09%); type: functional
# MCF7 [10] = assay: Induction of cell cycle arrest in human MCF7 cells assessed as accumulation at G0/G1 phase at 10 uM after 72 hrs by PI staining-based flow cytometric analysis (reference value: 50.76%); type: functional
# MCF7 [11] = assay: Induction of cell cycle arrest in human MCF7 cells assessed as accumulation at S phase at 10 uM after 48 hrs by PI staining-based flow cytometric analysis (reference value: 27.09%); type: functional
# MCF7 [12] = assay: Induction of cell cycle arrest in human MCF7 cells assessed as accumulation at G2/M phase at 10 uM after 24 hrs by PI staining-based flow cytometric analysis (reference value: 19.85%); type: functional
# MCF7 [13] = assay: Induction of cell cycle arrest in human MCF7 cells assessed as accumulation at G0/G1 phase at 10 uM after 24 hrs by PI staining-based flow cytometric analysis (reference value: 50.76%); type: functional
# MCF7 [14] = assay: Induction of apoptosis in human MCF7 cells assessed as accumulation at subG1 phase at 10 uM after 48 hrs by PI staining-based flow cytometric analysis (reference value: 2.98%); type: functional
# MCF7 [15] = assay: Induction of apoptosis in human MCF7 cells assessed as accumulation at subG1 phase at 10 uM after 24 hrs by PI staining-based flow cytometric analysis (reference value: 2.98%); type: functional
# HeLa [16] = assay: Cytotoxicity against human HeLa cells after 3 days by MTT assay; type: functional, cell-based; conditions: 72 h
# Outline: (§2)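 MCF-7, HeLa and BEL-7402 cells were grown in RPMI 1640 with 10% heat-inactivated FBS, 1 mM glutamine and penicillin/streptomycin at 37 °C under 5% CO2. They were exposed to compound for 3 days, then read by MTT at 570 nm. Viability was taken as treated/control absorbance, and IC50 was derived from it. Values are mean SD of three independent experiments.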
# MCF7 [17] = assay: Induction of cell cycle arrest in human MCF7 cells assessed as accumulation at G0/G1 phase at 10 uM after 48 hrs by PI staining-based flow cytometric analysis (reference value: 50.76%); type: functional
# MCF7 [18] = assay: Cytotoxicity against human MCF7 cells after 3 days by MTT assay; type: functional, cell-based; conditions: MCF7, 72 h; outline: as §2
# HeLa [19] = assay: Induction of autophagy in human HeLa cells assessed as increase in LC3-2 level at 20 and 40 uM after 48 hrs by Western blot analysis; type: functional, cell-based; outline: as §1
# MCF7 [20] = assay: Potency index, ratio of IC50 for cisplatin to IC50 for test compound for cytotoxicity against human MCF7 cells; type: functional
# [21] = Potency index, ratio of IC50 for cisplatin to IC50 for test compound for cytotoxicity against human Bel7402 cells; type: functional, Bel-7402
# HeLa [22] = assay: Induction of autophagy in human HeLa cells assessed as autophagic cell formation at 40 uM after 72 hrs by MDC staining-based flow cytometric analysis (reference value: 1.92%); type: functional
# Bel-7402 [23] = assay: Induction of cell cycle arrest in human Bel7402 cells assessed as accumulation at G2/M phase at 20 uM after 72 hrs by PI staining-based flow cytometric analysis (reference value: 22.26%); type: functional
# Bel-7402 [24] = assay: Induction of cell cycle arrest in human Bel7402 cells assessed as accumulation at S phase at 20 uM after 72 hrs by PI staining-based flow cytometric analysis (reference value: 25.01%); type: functional
# HeLa [25] = assay: Induction of cell cycle arrest in human HeLa cells assessed as accumulation at S phase at 20 uM after 72 hrs by PI staining-based flow cytometric analysis (reference value: 24.17%); type: functional
# HeLa [26] = assay: Induction of cell cycle arrest in human HeLa cells assessed as accumulation at G0/G1 phase at 20 uM after 72 hrs by PI staining-based flow cytometric analysis (reference value: 45.70%); type: functional
# Bel-7402 [27] = assay: Induction of cell cycle arrest in human Bel7402 cells assessed as accumulation at G2/M phase at 20 uM after 48 hrs by PI staining-based flow cytometric analysis (reference value: 22.26%); type: functional
# Bel-7402 [28] = assay: Induction of cell cycle arrest in human Bel7402 cells assessed as accumulation at S phase at 20 uM after 48 hrs by PI staining-based flow cytometric analysis (reference value: 25.01%); type: functional
# Bel-7402 [29] = assay: Induction of cell cycle arrest in human Bel7402 cells assessed as accumulation at G0/G1 phase at 20 uM after 48 hrs by PI staining-based flow cytometric analysis (reference value: 49.44%); type: functional
# HeLa [30] = assay: Induction of cell cycle arrest in human HeLa cells assessed as accumulation at G0/G1 phase at 20 uM after 48 hrs by PI staining-based flow cytometric analysis (reference value: 45.70%); type: functional
# HeLa [31] = assay: Induction of cell cycle arrest in human HeLa cells assessed as accumulation at G2/M phase at 20 uM after 48 hrs by PI staining-based flow cytometric analysis (reference value: 25.44%); type: functional
structure (smiles),measurement,setting,value
Cc1ccc(S(=O)(=O)N[C@H](Cc2ccccc2)C(=O)OC[C@H](Cc2ccccc2)NC(=O)c2ccccc2)cc1,Activity,Bel-7402 [1],3.78%
same,Activity,Bel-7402 [2],3.01%
same,Activity,HeLa [3],2.43%
same,Activity,MCF7 [4],Active
same,Activity,MCF7 [5],56.08%
same,Activity,MCF7 [6],40.31%
same,Activity,MCF7 [7],Active
same,Activity,MCF7 [8],Active
same,Activity,MCF7 [9],28.08%
same,Activity,MCF7 [10],48.05%
same,Activity,MCF7 [11],28.07%
same,Activity,MCF7 [12],19.09%
same,Activity,MCF7 [13],52.57%
same,Activity,MCF7 [14],3.22%
same,Activity,MCF7 [15],3.38%
same,IC50,HeLa [16],16.8 µM
same,Activity,MCF7 [17],48.81%
same,IC50,MCF7 [18],5.87 µM
same,Activity,HeLa [19],Active
same,Ratio IC50,MCF7 [20],3
same,Ratio IC50,[21],1.6
same,Activity,HeLa [22],49.37%
same,Activity,Bel-7402 [23],22.61%
same,Activity,Bel-7402 [24],26.88%
same,Activity,HeLa [25],25.91%
same,Activity,HeLa [26],48.1%
same,Activity,Bel-7402 [27],22.8%
same,Activity,Bel-7402 [28],26.01%
same,Activity,Bel-7402 [29],47.63%
same,Activity,HeLa [30],50.15%
same,Activity,HeLa [31],22.18%
